Assay results published in ChEMBL document CHEMBL1148398, “Design, synthesis, and biological evaluation of thio-containing compounds with serum HDL-cholesterol-elevating properties” (2004).

What was measured:
[1] = system: Cricetinae gen. sp.; experiment: Percent change in triglycerides following oral administration of compound in hypercholesterolemic hamsters at 100 mg/kg/day for 14 days; type: functional
Method in brief: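 Male Syrian Golden hamsters pre-fed chow plus 0.25% cholesterol for 2 weeks and kept on it. Dosed 100 mg/kg/day by oral gavage in 2% Tween 80/saline for 14 days. Serum total cholesterol and glycerol-blanked triglycerides read enzymatically; lipoproteins separated by FPLC with cholesterol measured in each fraction. % change versus vehicle controls; six per group, p < 0.05.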

[2] = system: Rattus norvegicus; experiment: Effect of compound on gain in body weight in 7th group of normal chow-fed male rats after a dose of 100 mg/kg/day; type: functional
Method in brief: (§1)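 Male Sprague–Dawley CD rats (60–80 g) on standard chow under a reversed 12 h light/dark cycle. Compound was suspended in 1.3% Tween 80/0.25% CMC and given as a single daily oral gavage dose for 4 days. Rats were fasted overnight and killed 24 h after the last dose. Serum ALT, AST, ALKP and LDH were read on a clinical analyzer. Weight gain was start versus end weight. Mean ± SEM, n = 6.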

[3] = system: Rattus norvegicus; experiment: Percent change in high-density lipoprotein cholesterol in hypercholesterolemic rats dosed at 100 mg/kg/day for 8 days; type: functional
[4] = system: Rattus norvegicus; experiment: Effect of compound on aspartate aminotransferase (AST) levels in 4th group of normal chow-fed male rats after a dose of 10 mg/kg/day; type: functional, organism-based; method in brief: as §1
[5] = system: Rattus norvegicus; experiment: Effect of compound on liver weight in 2nd group of normal chow-fed male rats after a dose of 2 mg/kg/day; type: functional
Method in brief: (§2)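 Male Sprague–Dawley CD rats, 60–80 g, on chow with a reverse 12 h light/dark cycle. Given one oral gavage dose daily for 4 days, suspended in 1.3% Tween 80/0.25% CMC. Fasted overnight and sacrificed 24 h after the last dose for blood and liver. Serum liver enzymes read on a clinical analyzer. Six per group, mean ± SEM.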

[6] = system: Rattus norvegicus; experiment: Effect of compound on relative liver weight in 2nd group of normal chow-fed male rats after a dose of 2 mg/kg/day; type: functional
Method in brief: (§3)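 Chow-fed male Sprague–Dawley CD rats, 60–80 g, dosed by oral gavage once daily for 4 days in 1.3% Tween 80/0.25% CMC. Fasted overnight and sacrificed 24 h after the last dose. Liver weight expressed as % of body weight at termination. Six per group, mean ± SEM.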

[7] = system: Rattus norvegicus; experiment: Effect of compound on relative liver weight in 3rd group of normal chow-fed male rats after a dose of 5 mg/kg/day; type: functional; method in brief: as §3
[8] = system: Rattus norvegicus; experiment: Effect of compound on high-density lipoprotein cholesterol levels in 3rd group of normal chow-fed male rats after a dose of 5 mg/kg/day; type: functional, organism-based
[9] = system: Rattus norvegicus; experiment: Effect of compound on high-density lipoprotein cholesterol levels in 4th group of normal chow-fed male rats after a dose of 10 mg/kg/day; type: functional, organism-based
[10] = system: Rattus norvegicus; experiment: Effect of compound on high-density lipoprotein cholesterol levels in 5th group of normal chow-fed male rats after a dose of 20 mg/kg/day; type: functional, organism-based
[11] = system: Rattus norvegicus; experiment: Effect of compound on serum high-density lipoprotein cholesterol concentration in chow-fed male rats at a dose of 100 mg/kg/day; type: functional, organism-based
Method in brief: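 Separate dose-response study in male Sprague–Dawley CD rats, 60–80 g, on chow. Oral gavage once daily for 4 days in 1.3% Tween 80 / 0.25% CMC; fasted overnight, bled 24 h after last dose. Apo-A1 by ELISA with rabbit anti-rat primary, alkaline phosphatase-conjugated anti-rabbit IgG and p-nitrophenyl phosphate substrate. HDL-C by FPLC fractionation. Mean ± SEM, six per group.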

[12] = system: Rattus norvegicus; experiment: Effect of compound on thyroxine levels in 2nd group of normal chow-fed male rats after a dose of 2 mg/kg/day; type: functional, organism-based
Method in brief: (§4)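 Male Sprague–Dawley CD rats, 60–80 g, on standard chow with reverse 12 h light/dark cycle. One oral gavage dose daily for 4 days, suspended in 1.3% Tween 80 and 0.25% CMC. Fasted overnight; sacrificed 24 h after the last dose. Serum TC on clinical analyzer, lipoproteins by FPLC with cholesterol per fraction, T4 on analyzer. Mean ± SEM, six rats per group.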

[13] = system: Rattus norvegicus; experiment: Effect of compound on thyroxine levels in 3rd group of normal chow-fed male rats after a dose of 5 mg/kg/day; type: functional, organism-based; method in brief: as §4
[14] = system: Rattus norvegicus; experiment: Effect of compound on thyroxine levels in 7th group of normal chow-fed male rats after a dose of 100 mg/kg/day; type: functional, organism-based; method in brief: as §4
[15] = system: Rattus norvegicus; experiment: Effect of compound on total plasma cholesterol levels in 3rd group of normal chow-fed male rats after a dose of 5 mg/kg/day; type: functional, organism-based; method in brief: as §4
[16] = system: Rattus norvegicus; experiment: Effect of compound on lactic dehydrogenase (LDH) levels in 7th group of normal chow-fed male rats after a dose of 100 mg/kg/day; type: functional, organism-based; method in brief: as §2
[17] = system: Rattus norvegicus; experiment: Effect of compound on lactic dehydrogenase (LDH) levels in 1st group of normal chow-fed male rats after a dose of 1 mg/kg/day; type: functional, organism-based; method in brief: as §1
[18] = Effect on serum lipids in 2nd group of cholesterol-fed male hamsters at 10 mg/kg/day after 14 days of treatment was evaluated as ratio of total cholesterol levels to high-density lipoprotein cholesterol levels; type: functional
Method in brief: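 Male Syrian Golden hamsters on chow plus 0.25% cholesterol, 2 weeks before and during dosing. Oral gavage for 14 days in 2% Tween 80/saline. Fasted 4 h before sacrifice. Serum total cholesterol measured enzymatically; HDL-C from cholesterol in FPLC lipoprotein fractions; TC/HDL-C ratio calculated. Six per group, mean ± SEM.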

[19] = system: Rattus norvegicus; experiment: Effect of compound on low-density lipoprotein cholesterol levels in 5th group of normal chow-fed male rats after a dose of 20 mg/kg/day; type: functional, organism-based; method in brief: as §4
[20] = system: Mesocricetus auratus; experiment: Effect of compound on gain in body weight in 2nd group of cholesterol-fed male hamsters at 10 mg/kg/day after 14 days of treatment
[21] = system: Cricetinae gen. sp.; experiment: Effect of compound on triglycerides level in 4th group of cholesterol-fed male hamsters at 100 mg/kg/day after 14 days of treatment; details: Mesocricetus auratus
[22] = system: Cricetinae gen. sp.; experiment: Effect of compound on total plasma cholesterol levels in 1st group of cholesterol-fed male hamsters at 3 mg/kg/day after 14 days of treatment; details: Mesocricetus auratus
[23] = system: Cricetinae gen. sp.; experiment: Effect of compound on alanine aminotransferase (ALT) levels in 1st group of cholesterol-fed male hamsters at 3 mg/kg/day after 14 days of treatment; details: Mesocricetus auratus
[24] = system: Cricetinae gen. sp.; experiment: Effect of compound on aspartate aminotransferase (AST) levels in 1st group of cholesterol-fed male hamsters at 3 mg/kg/day after 14 days of treatment; details: Mesocricetus auratus
[25] = system: Cricetinae gen. sp.; experiment: Effect of compound on aspartate aminotransferase (AST) levels in 2nd group of cholesterol-fed male hamsters at 10 mg/kg/day after 14 days of treatment; details: Mesocricetus auratus
[26] = system: Cricetinae gen. sp.; experiment: Effect of compound on low-density lipoprotein cholesterol levels in 4th group of cholesterol-fed male hamsters at 100 mg/kg/day after 14 days of treatment; details: Mesocricetus auratus
[27] = system: Cricetinae gen. sp.; experiment: Effect of compound on very low-density lipoprotein cholesterol levels in 2nd group of cholesterol-fed male hamsters at 10 mg/kg/day after 14 days of treatment; details: Mesocricetus auratus

`CCN1CC(=O)N(c2cc(Cl)ccc2C)C1=S` gave a Change [1] of -34%, a Body weight [2] of 22.5 g and a Change [3] of 132%. It also gave a Level [4] of 182 U l-1, a Liver weight [5] of 7.3 g and a Relative liver weight [6] of 3.9%. For the same compound, the Relative liver weight [7] was 3.8%, the Serum level [8] was 45 mg/dL and the Serum level [9] was 61 mg/dL. The Serum level [10] was 58 mg/dL, the Serum level [11] was 104 mg/dL and the Serum level [12] was 4.33 µg/dL. The Serum level [13] was 4.23 µg/dL, the Serum level [14] was 3.4 µg/dL and the Serum level [15] was 62 mg/dL. The Level [16] was 681 U l-1, the Level [17] was 724 U l-1 and the Ratio [18] was 2.85. The Serum level [19] was 8.5 mg/dL, the Body weight [20] was 9.5 g and the Serum level [21] was 342 mg/dL. It also gave a Serum level [22] of 429 mg/dL, a Level [23] of 182 U l-1 and a Level [24] of 312 U l-1. For the same compound, the Level [25] was 345 U l-1, the Serum level [26] was 102 mg/dL and the Serum level [27] was 102 mg/dL.
